From publication PMC3077087 (Cancer research, 2011)

Legend:
PDK1 = target: T1, PDK1 (Homo sapiens, UniProt O15530); assay: Activity against PDK1; assay type: biochemical
T1 sequence (O15530 1-556): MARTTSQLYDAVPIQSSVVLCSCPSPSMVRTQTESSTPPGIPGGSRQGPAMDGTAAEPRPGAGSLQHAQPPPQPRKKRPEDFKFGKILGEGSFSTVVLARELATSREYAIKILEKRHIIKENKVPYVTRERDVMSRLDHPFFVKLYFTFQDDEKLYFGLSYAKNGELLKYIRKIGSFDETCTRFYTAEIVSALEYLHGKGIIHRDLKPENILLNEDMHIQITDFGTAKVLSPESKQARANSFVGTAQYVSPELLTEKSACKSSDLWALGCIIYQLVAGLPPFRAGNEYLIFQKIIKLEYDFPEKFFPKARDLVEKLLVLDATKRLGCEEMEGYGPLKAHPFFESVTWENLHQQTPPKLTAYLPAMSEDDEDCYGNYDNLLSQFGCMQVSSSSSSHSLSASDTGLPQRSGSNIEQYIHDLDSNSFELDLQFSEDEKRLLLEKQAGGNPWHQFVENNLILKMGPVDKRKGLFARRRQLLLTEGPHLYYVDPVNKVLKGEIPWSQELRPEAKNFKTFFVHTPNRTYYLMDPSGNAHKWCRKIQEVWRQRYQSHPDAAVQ

PI3Kγ = PI3Kγ (Homo sapiens, UniProt P48736); assay: Panel of 98 purified protein kinases: PI3Kγ; assay type: biochemical; conditions: 98 purified protein kinases panel, data not shown
Chain of PI3Kγ (P48736 whole entry, species assumed): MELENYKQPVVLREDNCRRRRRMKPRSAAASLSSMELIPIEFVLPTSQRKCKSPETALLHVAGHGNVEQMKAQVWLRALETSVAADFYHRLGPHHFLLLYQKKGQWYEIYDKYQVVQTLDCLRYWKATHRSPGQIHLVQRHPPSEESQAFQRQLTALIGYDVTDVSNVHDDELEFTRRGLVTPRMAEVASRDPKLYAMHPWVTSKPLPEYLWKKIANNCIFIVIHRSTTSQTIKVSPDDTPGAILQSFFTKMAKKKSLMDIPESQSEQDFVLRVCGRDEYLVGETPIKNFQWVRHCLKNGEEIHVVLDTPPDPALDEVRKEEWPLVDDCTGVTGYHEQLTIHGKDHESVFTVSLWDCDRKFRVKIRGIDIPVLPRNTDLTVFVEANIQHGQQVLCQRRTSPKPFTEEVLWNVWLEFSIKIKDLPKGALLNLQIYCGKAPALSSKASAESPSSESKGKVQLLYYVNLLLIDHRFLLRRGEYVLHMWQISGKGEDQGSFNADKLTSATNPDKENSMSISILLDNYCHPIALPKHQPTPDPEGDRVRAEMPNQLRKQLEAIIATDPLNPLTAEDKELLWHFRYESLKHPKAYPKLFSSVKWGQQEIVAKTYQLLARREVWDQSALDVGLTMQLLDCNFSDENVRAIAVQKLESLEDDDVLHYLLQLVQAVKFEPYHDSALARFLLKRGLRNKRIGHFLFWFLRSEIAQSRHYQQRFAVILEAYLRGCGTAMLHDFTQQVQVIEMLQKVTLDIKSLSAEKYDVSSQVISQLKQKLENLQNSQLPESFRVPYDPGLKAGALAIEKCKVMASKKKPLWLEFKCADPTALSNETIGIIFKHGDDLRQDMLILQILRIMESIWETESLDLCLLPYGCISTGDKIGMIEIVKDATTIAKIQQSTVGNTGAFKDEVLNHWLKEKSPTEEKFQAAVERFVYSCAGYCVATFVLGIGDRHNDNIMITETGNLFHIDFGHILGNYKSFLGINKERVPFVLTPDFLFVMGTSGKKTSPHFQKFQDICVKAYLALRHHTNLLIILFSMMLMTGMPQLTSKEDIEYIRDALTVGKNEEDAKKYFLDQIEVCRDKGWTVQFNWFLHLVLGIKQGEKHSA

GEO colorectal xenograft [1] = assay: GEO xenograft tumor growth; assay type: in vivo, mice; conditions: GEO xenografts, compared with rapamycin
[2] = system: mTORC1 and mTORC2 signaling; assay: In vitro mTORC1/mTORC2 signaling; assay type: cell-based; conditions: for Akt phosphorylation at mTORC2-specific Ser473 site: Supplemental Figure 1A
PI3Kδ = PI3Kδ (Homo sapiens, UniProt O00329); assay: Panel of 98 purified protein kinases: PI3Kδ; assay type: biochemical; conditions: 98 purified protein kinases panel, data not shown
Chain of PI3Kδ (O00329 whole entry, species assumed): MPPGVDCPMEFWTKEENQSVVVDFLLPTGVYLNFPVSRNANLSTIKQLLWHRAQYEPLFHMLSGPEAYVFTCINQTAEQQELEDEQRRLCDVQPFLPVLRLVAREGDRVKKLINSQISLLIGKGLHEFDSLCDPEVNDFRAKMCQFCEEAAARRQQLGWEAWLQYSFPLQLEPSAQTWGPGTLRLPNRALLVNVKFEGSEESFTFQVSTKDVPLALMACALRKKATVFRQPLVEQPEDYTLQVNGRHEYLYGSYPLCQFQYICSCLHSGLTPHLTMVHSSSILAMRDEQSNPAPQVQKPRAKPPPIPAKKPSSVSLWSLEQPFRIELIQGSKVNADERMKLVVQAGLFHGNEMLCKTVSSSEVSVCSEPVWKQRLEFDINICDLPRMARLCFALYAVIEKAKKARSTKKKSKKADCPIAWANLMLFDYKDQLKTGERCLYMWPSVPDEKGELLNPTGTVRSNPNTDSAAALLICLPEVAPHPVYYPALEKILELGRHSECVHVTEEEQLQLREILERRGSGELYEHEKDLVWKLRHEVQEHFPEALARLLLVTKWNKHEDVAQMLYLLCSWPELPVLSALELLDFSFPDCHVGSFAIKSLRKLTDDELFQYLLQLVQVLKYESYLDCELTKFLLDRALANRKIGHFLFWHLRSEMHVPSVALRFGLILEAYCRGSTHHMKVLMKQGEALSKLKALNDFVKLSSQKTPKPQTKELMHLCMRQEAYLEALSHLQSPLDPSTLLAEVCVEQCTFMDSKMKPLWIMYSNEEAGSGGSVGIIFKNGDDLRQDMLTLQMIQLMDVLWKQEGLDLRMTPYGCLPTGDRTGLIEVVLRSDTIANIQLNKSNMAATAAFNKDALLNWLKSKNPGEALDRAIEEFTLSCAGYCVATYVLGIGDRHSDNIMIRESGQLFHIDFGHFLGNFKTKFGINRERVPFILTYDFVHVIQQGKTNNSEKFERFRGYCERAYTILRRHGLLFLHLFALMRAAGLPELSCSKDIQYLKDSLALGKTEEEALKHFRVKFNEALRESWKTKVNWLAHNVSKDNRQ
Chain of PI3Kδ (P27986 whole entry partner, species assumed): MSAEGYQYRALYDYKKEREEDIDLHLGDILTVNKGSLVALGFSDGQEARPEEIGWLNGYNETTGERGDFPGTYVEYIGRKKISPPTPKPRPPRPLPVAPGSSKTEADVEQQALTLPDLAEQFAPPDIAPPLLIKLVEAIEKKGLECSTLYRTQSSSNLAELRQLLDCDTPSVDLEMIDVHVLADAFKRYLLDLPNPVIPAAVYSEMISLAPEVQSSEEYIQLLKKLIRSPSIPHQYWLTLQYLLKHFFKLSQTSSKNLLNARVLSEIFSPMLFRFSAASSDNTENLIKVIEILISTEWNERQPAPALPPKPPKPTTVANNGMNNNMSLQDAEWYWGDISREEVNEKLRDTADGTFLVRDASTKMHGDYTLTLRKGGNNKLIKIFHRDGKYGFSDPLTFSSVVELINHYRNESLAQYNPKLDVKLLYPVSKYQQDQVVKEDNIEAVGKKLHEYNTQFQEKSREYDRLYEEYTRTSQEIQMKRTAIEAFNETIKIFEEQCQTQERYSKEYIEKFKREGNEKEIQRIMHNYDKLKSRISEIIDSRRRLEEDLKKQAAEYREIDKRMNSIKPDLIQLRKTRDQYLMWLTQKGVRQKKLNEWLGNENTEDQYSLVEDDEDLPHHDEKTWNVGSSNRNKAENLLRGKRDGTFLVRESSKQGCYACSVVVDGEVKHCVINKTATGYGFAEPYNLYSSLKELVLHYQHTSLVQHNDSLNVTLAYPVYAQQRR

RET = RET (Homo sapiens, UniProt P07949); assay: Panel of 98 purified protein kinases: RET; assay type: biochemical; conditions: 98 purified protein kinases panel, data not shown
Chain of RET (P07949 29-1114, species assumed): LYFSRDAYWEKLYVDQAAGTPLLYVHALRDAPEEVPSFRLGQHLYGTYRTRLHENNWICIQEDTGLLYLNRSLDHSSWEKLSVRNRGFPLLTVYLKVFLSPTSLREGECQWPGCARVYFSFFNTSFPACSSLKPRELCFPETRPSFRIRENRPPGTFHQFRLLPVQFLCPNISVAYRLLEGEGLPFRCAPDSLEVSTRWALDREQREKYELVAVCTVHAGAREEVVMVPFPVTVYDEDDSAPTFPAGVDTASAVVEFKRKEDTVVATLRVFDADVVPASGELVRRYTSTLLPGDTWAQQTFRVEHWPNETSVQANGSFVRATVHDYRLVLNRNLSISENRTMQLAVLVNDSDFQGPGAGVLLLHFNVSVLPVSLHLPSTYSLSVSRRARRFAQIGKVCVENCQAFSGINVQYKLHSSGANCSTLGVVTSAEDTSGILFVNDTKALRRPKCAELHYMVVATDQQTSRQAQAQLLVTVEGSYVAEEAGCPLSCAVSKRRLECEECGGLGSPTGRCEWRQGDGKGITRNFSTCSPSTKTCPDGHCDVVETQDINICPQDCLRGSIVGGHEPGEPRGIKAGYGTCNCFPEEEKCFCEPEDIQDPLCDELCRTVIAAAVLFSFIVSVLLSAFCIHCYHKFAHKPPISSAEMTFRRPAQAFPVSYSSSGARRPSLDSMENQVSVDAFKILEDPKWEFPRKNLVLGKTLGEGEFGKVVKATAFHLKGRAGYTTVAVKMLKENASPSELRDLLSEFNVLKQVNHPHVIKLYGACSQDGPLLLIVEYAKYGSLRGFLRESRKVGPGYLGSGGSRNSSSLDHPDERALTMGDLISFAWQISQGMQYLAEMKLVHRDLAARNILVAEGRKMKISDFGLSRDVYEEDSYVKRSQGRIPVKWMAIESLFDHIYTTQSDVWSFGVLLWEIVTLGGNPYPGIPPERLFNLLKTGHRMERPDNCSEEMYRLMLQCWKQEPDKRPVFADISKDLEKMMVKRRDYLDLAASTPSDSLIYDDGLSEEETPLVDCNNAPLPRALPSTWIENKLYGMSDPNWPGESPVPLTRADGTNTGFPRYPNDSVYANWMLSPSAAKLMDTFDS

mTOR = mTOR (Homo sapiens, UniProt P42345); assay: Panel of 98 purified protein kinases: mTOR; assay type: biochemical; conditions: 98 purified protein kinases panel
GEO colorectal xenograft [3] = assay: GEO xenograft pharmacodynamics; assay type: in vivo, mice; conditions: GEO xenografts, 12 days
Procedure, shortened: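 GEO cells implanted s.c. in right flank of nu/nu CD-1 mice and dosed for 12 days. Tumors collected 2, 8 and 24 h post-dose and snap frozen. Phospho- and total 4E-BP1 (37/46), Akt (473), S6 (235/236) quantified by Western blot; n=2.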

PIP5Kγ = PIP5Kγ (Homo sapiens, UniProt O60331); assay: Panel of 98 purified protein kinases: PIP5Kγ; assay type: biochemical; conditions: 98 purified protein kinases panel, data not shown
RIP-Tag2 tumors [4] = assay: Intratumoral hemorrhage; assay type: in vivo, mice; conditions: 4 days after cessation of OSI-930
Procedure, shortened: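 Regrowth design in 10-week-old RIP-Tag2 mice: OSI-930 for 7 days, then vehicle, test compound or rapamycin for 4 days; vehicle-only arm runs 11 days. Perfusion-fixed tumors cut at 60–80 µm. Erythrocytes immunostained; area density from fluorescence images at empirical threshold 30–50. Values are SEM of 3–8 mice per group; ANOVA with Fisher PLSD.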

RIP-Tag2 tumors [5] = assay: Vascular regrowth after cessation of OSI-930 in RIP-Tag2 tumors; assay type: in vivo, mice
RIP-Tag2 tumors [6] = assay: RIP-Tag2 tumor vascularity; assay type: in vivo, mice
Procedure, shortened: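 RIP-Tag2 mice, 9–10 weeks old, dosed up to 7 days. Vehicle (Labrafil or water); test compound 75 mg/kg BID by gavage; OSI-930 200 mg/kg QD by gavage; rapamycin 20 mg/kg QD ip. Perfusion-fixed, 60–80 µm sections stained for CD31 and basement membrane. Area density at threshold 30–50; empty sleeves scored. SEM of 3–8 mice per group; ANOVA/Fisher PLSD.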

[7] = system: RIP-Tag2 pancreatic neuroendocrine tumors; assay: Signaling, proliferation and apoptosis in RIP-Tag2 tumors, single agents; assay type: in vivo, mice; conditions: for Akt and 4E-BP1 phosphorylation: 7-day treatment
Procedure, shortened: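 RIP-Tag2 mice (9–10 weeks) treated 7 days: test compound 75 mg/kg BID gavage, rapamycin 20 mg/kg QD ip, or vehicle. Perfusion-fixed tumor sections (60–80 µm) immunostained for phospho-S6K, phospho-Akt and phospho-4E-BP1 with CD31, plus phospho-histone H3 and activated caspase-3. Examined by fluorescence/confocal microscopy and quantified. SEM of 3–8 mice per group; ANOVA with Fisher PLSD.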

MEK2 = MEK2 (Homo sapiens, UniProt P36507); assay: Panel of 98 purified protein kinases: MEK2; assay type: biochemical; conditions: 98 purified protein kinases panel, data not shown
Chain of MEK2 (P36507 whole entry, species assumed): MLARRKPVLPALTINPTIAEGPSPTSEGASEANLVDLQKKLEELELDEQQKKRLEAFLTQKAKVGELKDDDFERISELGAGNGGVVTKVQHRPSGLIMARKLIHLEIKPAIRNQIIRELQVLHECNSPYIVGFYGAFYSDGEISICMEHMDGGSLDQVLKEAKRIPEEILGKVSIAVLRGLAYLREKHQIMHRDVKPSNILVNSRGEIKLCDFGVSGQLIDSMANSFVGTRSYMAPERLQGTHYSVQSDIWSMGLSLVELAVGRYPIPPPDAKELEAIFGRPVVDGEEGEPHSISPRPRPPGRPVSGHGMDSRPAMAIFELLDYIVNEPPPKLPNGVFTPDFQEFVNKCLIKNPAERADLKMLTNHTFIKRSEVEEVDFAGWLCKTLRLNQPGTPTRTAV

RIP-Tag2 tumors [8] = assay: VEGF in RIP-Tag2 tumor lysates, multiplex antibody array; assay type: in vivo, mice; conditions: for VEGF-B expression: data not shown
Procedure, shortened: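 Tumors from RIP-Tag2 mice given vehicle, test compound or rapamycin. Tumor lysates run on mouse angiogenesis antibody arrays per manufacturer's directions. VEGF signal read as pixel density. SEM of 3–8 mice per group; ANOVA with Fisher PLSD.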

JNK3 = JNK3 (Homo sapiens, UniProt P53779); assay: Panel of 98 purified protein kinases: JNK3; assay type: biochemical; conditions: 98 purified protein kinases panel, data not shown
Chain of JNK3 (P53779 whole entry, species assumed): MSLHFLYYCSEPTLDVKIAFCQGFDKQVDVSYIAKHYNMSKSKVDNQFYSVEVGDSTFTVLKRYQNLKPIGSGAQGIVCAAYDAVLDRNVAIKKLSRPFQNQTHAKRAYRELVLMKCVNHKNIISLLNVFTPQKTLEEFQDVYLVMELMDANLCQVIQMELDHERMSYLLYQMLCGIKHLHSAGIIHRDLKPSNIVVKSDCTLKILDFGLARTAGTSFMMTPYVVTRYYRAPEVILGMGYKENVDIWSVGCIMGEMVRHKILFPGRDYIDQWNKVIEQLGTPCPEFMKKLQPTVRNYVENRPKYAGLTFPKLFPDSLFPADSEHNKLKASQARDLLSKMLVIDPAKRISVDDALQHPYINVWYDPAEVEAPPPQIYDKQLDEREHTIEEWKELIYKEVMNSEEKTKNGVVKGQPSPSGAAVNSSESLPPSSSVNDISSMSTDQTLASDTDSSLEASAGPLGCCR

activity against PDK1 (PDK1)	inhibition of PI3Kγ (PI3Kγ)	inhibition of PI3Kδ (PI3Kδ)	inhibition of RET (RET)	inhibition of mTOR (mTOR)	Structure (SMILES)	tumor growth (GEO colorectal xenograft [1])	4E-BP1 phosphorylation at Ser37/46 [2]	Akt phosphorylation at mTORC2-specific Ser473 site [2]	empty basement membrane sleeves (vessel regression) (RIP-Tag2 tumors [6]; RIP-Tag2, 7 days)	Akt and 4E-BP1 phosphorylation [7]	VEGF-B expression (RIP-Tag2 tumors [8])	other results
inactive	greater than 90%	greater than 90%	greater than 90%	fully inhibited	COc1cccc2cc(-c3nc([C@H]4CC[C@H](C(=O)O)CC4)n4ncnc(N)c34)[nH]c12 [OSI-027]	slowed tumor growth more than did rapamycin	inhibited	dose-dependently attenuated	–	–	–	4E-BP1, Akt, and S6 phosphorylation (GEO colorectal xenograft [3]; 65 mg/kg, after 2 hours): decreased; inhibition of PIP5Kγ (PIP5Kγ): significantly inhibited
–	–	–	–	–	O=C(Nc1ccc(OC(F)(F)F)cc1)c1sccc1NCc1ccnc2ccccc12 [OSI-930]	–	–	–	numerous	–	–	TER-119 levels, difference from baseline (RIP-Tag2 tumors [4]): ≤ 28%; decrease in vessel density (RIP-Tag2 tumors [5]; OSI-930 7 days, then vehicle 4 days after cessation): 18%; reduction of tumor vascularity (RIP-Tag2 tumors [5]; regrowth study, OSI-930 for 7 days): 63%
inactive	greater than 90%	greater than 90%	greater than 90%	fully inhibited	Nc1nccn2c1c(-c1cc3cccc(Cl)c3[nH]1)nc2[C@H]1CC[C@H](C(=O)O)CC1 [OXA-01]	slowed tumor growth more than did rapamycin	inhibited	dose-dependently attenuated	not apparent	decreased	unchanged	decrease in tumor vessel regrowth (RIP-Tag2 tumors [5]; named drug for 1 day after withdrawal of OSI-930, data not shown): no significant decrease; apoptosis measured by activated-caspase-3 ([7]; 7 days): increased; cellular proliferation determined by phospho-histone H3 ([7]; 7 days): decreased; inhibition of MEK2 (MEK2): inhibited; inhibition of JNK3 (JNK3): inhibited; reduction of tumor vascularity (CD31) (RIP-Tag2 tumors [6]; RIP-Tag2, at 1, 2, or 4 days): not detectably reduced
–	–	–	–	–	CO[C@H]1C[C@@H]2CC[C@@H](C)[C@@](O)(O2)C(=O)C(=O)N2CCCC[C@H]2C(=O)O[C@H]([C@H](C)C[C@@H]2CC[C@@H](O)[C@H](OC)C2)CC(=O)[C@H](C)/C=C(\C)[C@@H](O)[C@@H](OC)C(=O)[C@H](C)C[C@H](C)/C=C/C=C/C=C/1C [rapamycin, reference compound]	–	failed to inhibit	failed to inhibit	not apparent	not observed	unchanged	S6Kinase and its substrate S6 [2]: inhibited; phopsho-S6K relative to control [7]: inhibited; reduction of VEGF-A (densitometric analysis) (RIP-Tag2 tumors [8]): no significant reduction; phospho-S6 and phospho-4E-BP1 (GEO colorectal xenograft [3]; 20 mg/kg): inhibited; reduction of tumor vascularity (CD31) compared to baseline (RIP-Tag2 tumors [6]; RIP-Tag2, 7 days): not significantly reduced
